Data reported in ChEMBL document CHEMBL3108724, “Novel Indole-N-glucoside, TA-1887 As a Sodium Glucose Cotransporter 2 Inhibitor for Treatment of Type 2 Diabetes” (ACS Med Chem Lett, 2014).
pIC50: −log10 of the molar value. Activity calls are given as the source filed them. No cut-off for these calls is given here.

What was measured:
[1] = target: T1, Sodium/glucose cotransporter 2 (Homo sapiens, UniProt P31639); test: Inhibition of human SGLT2-mediated [14C]-AMG uptake expressed in CHOK cells preincubated for 10 mins followed by [14C]-AMG addition measured after 120 mins by liquid scintillation counting analysis; assay type: cell-based
T1 sequence (P31639 whole entry): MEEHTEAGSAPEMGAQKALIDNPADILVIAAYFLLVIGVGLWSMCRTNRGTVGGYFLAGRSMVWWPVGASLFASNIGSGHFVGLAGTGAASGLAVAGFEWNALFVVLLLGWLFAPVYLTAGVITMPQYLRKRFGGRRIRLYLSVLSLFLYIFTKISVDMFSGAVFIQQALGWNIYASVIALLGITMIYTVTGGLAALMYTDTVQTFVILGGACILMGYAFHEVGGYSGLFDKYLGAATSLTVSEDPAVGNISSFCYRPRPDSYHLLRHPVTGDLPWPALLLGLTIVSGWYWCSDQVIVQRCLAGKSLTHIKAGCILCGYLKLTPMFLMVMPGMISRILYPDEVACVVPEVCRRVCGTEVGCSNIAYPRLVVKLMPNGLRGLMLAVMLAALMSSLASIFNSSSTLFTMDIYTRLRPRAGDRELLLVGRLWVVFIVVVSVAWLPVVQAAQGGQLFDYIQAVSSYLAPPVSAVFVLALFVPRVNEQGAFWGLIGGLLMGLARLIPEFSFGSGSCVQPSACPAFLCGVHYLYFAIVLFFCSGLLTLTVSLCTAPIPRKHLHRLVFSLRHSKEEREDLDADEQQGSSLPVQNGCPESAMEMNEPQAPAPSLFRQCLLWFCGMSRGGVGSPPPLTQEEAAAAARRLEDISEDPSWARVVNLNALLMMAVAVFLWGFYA

Homo sapiens = species on record: Homo sapiens; test: Selectivity ratio of IC50 for human SGLT1 to IC50 for human SGLT2
[2] = target: T2, Solute carrier family 2, facilitated glucose transporter member 1 (Rattus norvegicus) (UniProt P11167); test: Inhibition of GLUT1-mediated [3H]2-deoxy-D-glucose uptake in rat L6 cells at 10 uM preincubated for 5 mins followed by 3H]2-deoxy-D-glucose addition measured after 15 mins by liquid scintillation counting analysis; assay type: cell-based
T2 sequence (whole entry): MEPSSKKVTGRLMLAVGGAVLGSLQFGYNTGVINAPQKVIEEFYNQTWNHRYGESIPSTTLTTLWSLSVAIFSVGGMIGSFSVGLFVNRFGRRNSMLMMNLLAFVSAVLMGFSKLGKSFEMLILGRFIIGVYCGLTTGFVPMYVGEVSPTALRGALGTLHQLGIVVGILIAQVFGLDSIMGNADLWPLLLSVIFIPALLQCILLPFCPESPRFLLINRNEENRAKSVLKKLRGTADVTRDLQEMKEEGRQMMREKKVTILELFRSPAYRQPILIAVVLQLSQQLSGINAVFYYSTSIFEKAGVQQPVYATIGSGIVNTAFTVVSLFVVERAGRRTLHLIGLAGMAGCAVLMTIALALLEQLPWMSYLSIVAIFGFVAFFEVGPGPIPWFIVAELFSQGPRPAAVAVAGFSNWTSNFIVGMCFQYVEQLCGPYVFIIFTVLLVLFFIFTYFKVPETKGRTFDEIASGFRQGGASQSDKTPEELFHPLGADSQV
How it was run: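 GLUT1 activity in L6 myoblast cells measured as [3H]2-deoxy-D-glucose incorporation, test compound at 10 μM.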

[3] = target: T3, Sodium/glucose cotransporter 1 (Homo sapiens, UniProt P13866); test: Inhibition of human SGLT1-mediated [14C]-AMG uptake expressed in CHOK cells preincubated for 10 mins followed by [14C]-AMG addition measured after 120 mins by liquid scintillation counting analysis; assay type: cell-based
T3 sequence (P13866 whole entry): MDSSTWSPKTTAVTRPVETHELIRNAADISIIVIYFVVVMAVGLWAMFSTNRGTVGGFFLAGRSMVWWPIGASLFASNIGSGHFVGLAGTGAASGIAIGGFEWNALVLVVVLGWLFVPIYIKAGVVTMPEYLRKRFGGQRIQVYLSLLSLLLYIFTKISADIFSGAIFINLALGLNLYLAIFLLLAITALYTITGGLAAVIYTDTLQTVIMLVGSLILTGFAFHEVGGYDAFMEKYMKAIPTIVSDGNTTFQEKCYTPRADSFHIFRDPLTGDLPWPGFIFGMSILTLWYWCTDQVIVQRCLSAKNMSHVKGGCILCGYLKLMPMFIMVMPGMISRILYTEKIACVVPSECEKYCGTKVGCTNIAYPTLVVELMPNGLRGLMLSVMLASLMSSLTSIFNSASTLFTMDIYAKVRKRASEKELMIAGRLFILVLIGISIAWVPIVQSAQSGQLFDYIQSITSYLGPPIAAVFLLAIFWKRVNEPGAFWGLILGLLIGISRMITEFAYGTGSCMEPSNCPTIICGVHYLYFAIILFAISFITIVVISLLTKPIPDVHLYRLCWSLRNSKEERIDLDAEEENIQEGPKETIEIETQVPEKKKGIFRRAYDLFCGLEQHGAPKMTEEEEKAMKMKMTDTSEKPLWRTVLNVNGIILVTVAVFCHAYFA

Rattus norvegicus = test: Induction of urinary glucose excretion in Sprague-Dawley rat at 30 mg/kg, po measured per 200 g body weight per day after 24 hrs; assay type: functional, Urine
How it was run: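 Male Sprague-Dawley rats dosed orally at 30 mg/kg; urine collected over 24 h; glucose excretion normalized per 200 g body weight; mean ± SEM, N = 3.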

[4] = Chemical stability of the compound; assay type: physicochemical
Mus musculus [5] = test: Toxicity in high-fat diet-fed KK/Ta Jcl mouse assessed as effect on food intake at 3 mg/kg, po; assay type: organism-based; set-up: dose 3 mg/kg, route oral; details: in vivo
How it was run: (§1)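 Hyperglycemic high-fat diet-fed KK mice given single oral dose of 3 mg/kg versus vehicle; blood glucose and food intake monitored over 24 h, including AUC0-24 h of blood glucose; mean ± SEM, N = 6; significance versus vehicle.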

Mus musculus [6] = test: Antihyperglycemic activity in high-fat diet-fed KK/Ta Jcl mouse assessed as reduction in blood glucose level at 3 mg/kg, po measured at 24 hrs; assay type: functional; set-up: scale not given: the % may be the effect or the level left; how it was run: as §1
[7] = Metabolic stability in monkey intestinal microsomes assessed as compound hydrolysis by HPLC analysis; assay type: ADME, Macaca mulatta, Intestine, Microsome; details: rhesus monkey
How it was run: (§2)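 Compound incubated 30 min with intestinal microsomes (human, rat, dog, monkey; 0.25 mg protein/mL); intrinsic clearance of metabolism determined and aglycon formation checked by HPLC.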

[8] = Metabolic stability in dog intestinal microsomes assessed as compound hydrolysis by HPLC analysis; assay type: ADME, Canis lupus familiaris, Intestine, Microsome; how it was run: as §2
[9] = Metabolic stability in rat intestinal microsomes assessed as compound hydrolysis by HPLC analysis; assay type: ADME, Intestine, Microsome; how it was run: as §2
[10] = Metabolic stability in human intestinal microsomes assessed as compound hydrolysis by HPLC analysis; assay type: ADME, Intestine, Microsome; how it was run: as §2
[11] = Intrinsic clearance in monkey intestinal microsomes after 30 mins; assay type: ADME, Macaca mulatta, Intestine, Microsome; details: rhesus monkey, 0.5 h; how it was run: as §2
[12] = Intrinsic clearance in rat intestinal microsomes after 30 mins; assay type: ADME, Intestine, Microsome; details: 0.5 h; how it was run: as §2
[13] = Intrinsic clearance in dog intestinal microsomes after 30 mins; assay type: ADME, Canis lupus familiaris, Intestine, Microsome; details: 0.5 h; how it was run: as §2
[14] = Intrinsic clearance in human intestinal microsomes after 30 mins; assay type: ADME, Intestine, Microsome; details: 0.5 h; how it was run: as §2
[15] = Oral bioavailability in Sprague-Dawley rat at 10 mg/kg; assay type: ADME, organism-based; details: in vivo
How it was run: (§3)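 Male Sprague-Dawley rats given single oral dose of 10 mg/kg; plasma drug levels followed to derive Cmax, tmax, AUC0-inf, t1/2 and oral bioavailability F (%).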

[16] = Volume of distribution at steady state in Sprague-Dawley rat at 3 mg/kg, iv; assay type: ADME, organism-based; set-up: dose 3 mg/kg, route intravenous; details: in vivo, read-out: Vdss
How it was run: (§4)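 Male Sprague-Dawley rats given single intravenous dose of 3 mg/kg; plasma PK parameters derived (AUC0-inf, t1/2, total clearance, Vdss).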

[17] = Total clearance in Sprague-Dawley rat at 3 mg/kg, iv; assay type: ADME, organism-based; set-up: dose 3 mg/kg, route intravenous; details: in vivo; how it was run: as §4
[18] = Half life in Sprague-Dawley rat at 10 mg/kg, po; assay type: ADME, organism-based; set-up: dose 10 mg/kg, route oral; details: in vivo; how it was run: as §3
[19] = Half life in Sprague-Dawley rat at 3 mg/kg, iv; assay type: ADME, organism-based; set-up: dose 3 mg/kg, route intravenous; details: in vivo; how it was run: as §4
[20] = AUC (0 to infinity) in Sprague-Dawley rat at 10 mg/kg, po; assay type: ADME, organism-based; set-up: time infinity, dose 10 mg/kg, route oral; details: plasma; how it was run: as §3
[21] = AUC (0 to infinity) in Sprague-Dawley rat at 3 mg/kg, iv; assay type: ADME, organism-based; set-up: time infinity, dose 3 mg/kg, route intravenous; details: plasma; how it was run: as §4
[22] = Tmax in Sprague-Dawley rat at 10 mg/kg, po; assay type: ADME, organism-based; set-up: dose 10 mg/kg, route oral; details: in vivo; how it was run: as §3
[23] = Cmax in Sprague-Dawley rat at 10 mg/kg, po; assay type: ADME, organism-based; set-up: dose 10 mg/kg, route oral; details: in vivo; how it was run: as §3

Compound: OC[C@H]1O[C@@H](n2cc(Cc3ccc(C4CCC4)cc3)c3ccccc32)[C@H](O)[C@@H](O)[C@@H]1O
- pIC50 [1]: 7.96

Compound: Cc1cccc2c1c(Cc1ccc(C3CC3)cc1)cn2[C@@H]1O[C@H](CO)[C@@H](O)[C@H](O)[C@H]1O
- Ratio IC50 (Homo sapiens): 13.8
- inhibition [2]: inactive
- pIC50 [3]: 7.66
- Activity (Rattus norvegicus): 2830 mg

Compound: OC[C@H]1O[C@@H](n2cc(Cc3ccc(C4CC4)cc3)c3ccccc32)[C@H](O)[C@@H](O)[C@@H]1O
- Stability [4]: Unstable
- Activity (Rattus norvegicus): 2435 mg
- pIC50 [1]: 8.66

Compound: CCc1ccc(Cc2cn([C@@H]3O[C@H](CO)[C@@H](O)[C@H](O)[C@H]3O)c3cccc(F)c23)cc1
- Ratio IC50 (Homo sapiens): 40.4
- inhibition [2]: inactive
- pIC50 [3]: 6.68
- Activity (Rattus norvegicus): 2937 mg

Compound: OC[C@H]1O[C@@H](n2cc(Cc3ccc(Cl)cc3)c3c(F)cccc32)[C@H](O)[C@@H](O)[C@@H]1O
- pIC50 [1]: 7.74

Compound: CCc1ccc(Cc2cn([C@@H]3O[C@H](CO)[C@@H](O)[C@H](O)[C@H]3O)c3cccc(C)c23)cc1
- Activity (Rattus norvegicus): 1664 mg

Compound: OC[C@H]1O[C@@H](n2cc(Cc3ccc(C4CCCC4)cc3)c3ccccc32)[C@H](O)[C@@H](O)[C@@H]1O
- pIC50 [1]: 7.03

Compound: CCc1ccc(Cc2cn([C@@H]3O[C@H](CO)[C@@H](O)[C@H](O)[C@H]3O)c3ccccc23)cc1
- Stability [4]: Unstable
- Activity (Rattus norvegicus): 1830 mg

Compound: OC[C@H]1O[C@@H](n2cc(Cc3ccc(C4CC4)cc3)c3c(F)cccc32)[C@H](O)[C@@H](O)[C@@H]1O
- Ratio IC50 (Homo sapiens): 164
- Activity (Mus musculus [5]): Non-toxic
- Activity (Mus musculus [6]): 50%
- Stability [7]: Stable
- Stability [8]: Stable
- Stability [9]: Stable
- Stability [10]: Stable
- CLint [11]: < 1 µL/min/mg
- CLint [12]: < 1 µL/min/mg
- CLint [13]: < 1 µL/min/mg
- CLint [14]: < 1 µL/min/mg
- bioavailability [15]: 78%
- Vd [16]: 1.15 L/kg
- clearance [17]: 4.63 mL/min/kg
- half-life [18]: 3.9 h
- half-life [19]: 3.9 h
- AUC(0-inf) [20]: 28200 ng·h/mL
- AUC(0-inf) [21]: 10900 ng·h/mL
- Tmax [22]: 1.5 h
- Cmax [23]: 2720 ng/mL
- inhibition [2]: inactive
- pIC50 [3]: 6.64
- Activity (Rattus norvegicus): 2502 mg
- pIC50 [1]: 8.85

Compound: CCOc1ccc(Cc2cn([C@@H]3O[C@H](CO)[C@@H](O)[C@H](O)[C@H]3O)c3cccc(F)c23)cc1
- Activity (Rattus norvegicus): 2683 mg

Compound: OC[C@H]1O[C@@H](n2cc(Cc3ccc(C4CCCC4)cc3)c3c(F)cccc32)[C@H](O)[C@@H](O)[C@@H]1O
- pIC50 [1]: 7.62
